Compounds with a hit are over-represented: about 4.6% of the library has one in this group of screens.
OX1R antag-1: human HCRTR1 antagonism. inhibition, % at 5 µM. AID 434989. CHO/OX1R cells, Fluo-8 calcium fluorescence, orexin A. O43613. 0.43% of 330,000 active;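 active means inhibition above its plate's threshold, mean inhibition of all tested compounds on the plate plus 3 SD, cut at about 37% in these data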;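 further: 0% = orexin A challenge wells and 100% = SB-334867-A antagonist wells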
GPR7 antagonist: antagonists of human GPR7 (neuropeptides B/W receptor 1); P48145; GPR7-expressing cells, fluorescence antagonist assay; inhibition, % at 4.4 µM; 1.1% of 290,000 active; AID 1861; in the data active means inhibition above about 16%, passing the limit was not always enough;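 further: cells stimulated with the agonist NPW; 0% = agonist with vehicle and 100% = vehicle without agonist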
Target sequence (P48145 whole entry, looked up): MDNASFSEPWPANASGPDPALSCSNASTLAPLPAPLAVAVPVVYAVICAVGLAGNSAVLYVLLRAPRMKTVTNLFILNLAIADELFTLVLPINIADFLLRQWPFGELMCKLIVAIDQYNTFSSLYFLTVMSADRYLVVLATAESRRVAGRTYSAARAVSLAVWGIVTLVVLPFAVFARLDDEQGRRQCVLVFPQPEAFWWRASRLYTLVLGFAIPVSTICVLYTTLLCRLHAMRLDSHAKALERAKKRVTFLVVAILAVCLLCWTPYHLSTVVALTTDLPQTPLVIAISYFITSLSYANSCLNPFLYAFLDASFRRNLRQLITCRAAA
CHO parental Ca: signal in parental CHO cells, OX1R antagonist counter-screen. parental CHO-K1, ATP-induced calcium, Fluo-8 fluorescence. inhibition, % at 5.6 µM. 0.63% of 330,000 active;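 active means inhibition above that plate's mean sample inhibition plus 3 SD, cut at about 26% in these data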;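 further: 0% = ATP-challenged DMSO wells and 100% = DMSO wells without ATP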
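material = parental CHO cells | also added = ATP as calcium-mobilizing challenge | dosing = single point at 5.6 µM | detection = intracellular calcium via Fluo-8 no-wash fluorescent dye | read-out = % inhibition | benchmarks = low control ATP plus DMSO, high control DMSO only | repeats = one well per compound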
TAAR1 antag: human TAAR1 antagonism | Q96RJ0 | CHO RD-HGA16 TAAR1, Fluo-8 calcium fluorescence, antagonist | inhibition, % at 3 µM | 1.5% of 360,000 active;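 active means inhibition above a per-plate cutoff, the mean inhibition of test compounds on that plate plus 3 SD, cut at about 49% in these data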;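 further: 0% = DMSO plus EC80 beta-PEA response and 100% = DMSO alone without agonist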
Target sequence (Q96RJ0 whole entry, looked up): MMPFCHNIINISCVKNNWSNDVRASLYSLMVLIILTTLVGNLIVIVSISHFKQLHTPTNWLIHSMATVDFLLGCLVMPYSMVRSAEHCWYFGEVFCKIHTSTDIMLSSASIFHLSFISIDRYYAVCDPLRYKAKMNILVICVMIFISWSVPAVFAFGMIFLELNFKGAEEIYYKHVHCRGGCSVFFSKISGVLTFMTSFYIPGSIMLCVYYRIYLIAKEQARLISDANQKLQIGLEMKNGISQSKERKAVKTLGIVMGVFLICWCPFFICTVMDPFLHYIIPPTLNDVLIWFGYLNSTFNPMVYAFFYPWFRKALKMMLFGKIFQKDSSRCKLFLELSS
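Test system: RD-HGA16 CHO cells with stable hTAAR1 and Gα16 / Probe or stimulus: EC80 β-phenethylamine stimulus / Times: seeding 17-24 h prior, 75-min 37 °C, 30-min RT dye loading / Detection: Fluo-8 calcium-sensitive fluorescence / Read-out basis: % inhibition scaled between DMSO and EC80 PEA controls / Repeats: singlicate, one well per test compound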
TAAR1 ag: agonists of human TAAR1; Q96RJ0; CHO RD-HGA16 TAAR1, Fluo-8 calcium fluorescence; vehicle wells 0%, saturating PEA agonist 100%; activation, % at 3 µM; 0.99% of 360,000 active; AID 624467;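 active means activation above the mean activation of all test compounds in the run plus 3 SD, cut at about 38% in these data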
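test system = CHO RD-HGA16 cells carrying human TAAR1 plus Gα16 | schedule = 17-24 h seeding, 75 min 37 °C dye, 30 min RT | compound dosing = 3 µM single concentration | control set = DMSO and PEA EC100 | replicates = n 1 | signal = Fluo-8 fluorescence, 5 s baseline then 140 s kinetic read | measure = percent activation vs PEA EC100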
OX1R antag-2: blocks the human orexin 1 receptor | O43613 | OX1R-expressing cells, FRET antagonist read-out | inhibition, % at 6.6 µM | 1.8% of 330,000 active; in the data active means inhibition mostly above about 38%, no sharp cut-off; inactive means mostly below about 40%;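 further: 0% = agonist challenge alone and 100% = reference antagonist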
GPR7 antag cf: confirmation of human GPR7 antagonists; inhibition, % at 4.4 µM; shares compounds with GPR7 antagonist; GPR7-expressing cells, calcium fluorescence antagonist mode; 52% of 2,400 active; in the data active means inhibition above about 24%;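 further: stimulated with the GPR7 agonist NPW; 0% = agonist plus vehicle and 100% = vehicle alone without agonist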
MCHR1 antagonist: counter-screen for GPR7 antagonists: antagonists of human MCHR1; shares compounds with GPR7 antagonist; 62% of 2,400 active; inhibition, % at 4.4 µM; MCHR1-expressing cells, fluorescence antagonist assay; AID 2148; in the data active means inhibition above about 22%;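 further: 0% = vehicle with agonist and 100% = vehicle without agonist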
* = called active by the depositor; ! = not active in a repeat.

For CCC(CO)Oc1cc(NCc2ccc(O)cc2)c2ncn(C(C)C)c2c1 (centres undefined) the results were OX1R antag-1 -24, CHO parental Ca -14, TAAR1 antag 4, TAAR1 ag 1 and OX1R antag-2 2.
For COCCNc1nc(-c2ccc(Cl)cc2C)c2sccc2n1 the results were TAAR1 antag 23 and TAAR1 ag 2.
For Cc1[nH]c(=O)c(C#N)c(C)c1CCC(=O)NCc1cccc(C(F)(F)F)c1 the results were OX1R antag-1 12, GPR7 antagonist -1, CHO parental Ca 11, TAAR1 antag -16, TAAR1 ag 2 and OX1R antag-2 12.
`Clc1ccccc1/C=C/c1ccnc2ccccc12` gave OX1R antag-1 -32, GPR7 antagonist 7, CHO parental Ca -39, TAAR1 antag 7, TAAR1 ag 15, OX1R antag-2 20, GPR7 antag cf -6 and MCHR1 antagonist 13.
Cc1nn(CC(=O)Nc2ccccc2C(F)(F)F)c(=O)c2cccn12 was read as OX1R antag-1 -5, GPR7 antagonist 31*, CHO parental Ca -9, TAAR1 antag -22, TAAR1 ag 4, OX1R antag-2 8, GPR7 antag cf 9 and MCHR1 antagonist 1.
For Clc1ccc(CN(Cc2ccc(Cl)cc2)c2nn[nH]n2)cc1 the results were OX1R antag-1 2, GPR7 antagonist 26*, CHO parental Ca -5, TAAR1 antag 0, TAAR1 ag -2, OX1R antag-2 31, GPR7 antag cf 25* and MCHR1 antagonist 21.
`CC(=O)Nc1ccc(CN(C)c2c(C)nc3ccc(C(=O)N4CCN(C(=O)c5ccco5)CC4)cn23)cc1` gave TAAR1 antag -10 and TAAR1 ag 0.
CCCCCCCCCCCCCCCCn1cc[n+](C)c1 was read as OX1R antag-1 85*, GPR7 antagonist 31*!, CHO parental Ca 71*, TAAR1 antag 41, TAAR1 ag 27, OX1R antag-2 24, GPR7 antag cf 94* and MCHR1 antagonist 99*.
Screening COc1cc(C(=O)N/N=C/c2coc3ccc(Cl)cc3c2=O)ccc1O returned OX1R antag-1 4, GPR7 antagonist 31*, CHO parental Ca 1, TAAR1 antag -10, TAAR1 ag 3, OX1R antag-2 15, GPR7 antag cf -7 and MCHR1 antagonist -1.
For CCC(=O)Nc1ccccc1C(=O)OCC(=O)c1ccc2ccccc2c1 the results were OX1R antag-1 -11, GPR7 antagonist 19*, CHO parental Ca -9, TAAR1 antag 29, TAAR1 ag 9 and OX1R antag-2 10.
Screening COc1ccc(CNC(=O)c2ccc(-c3c(C)noc3C)c3ccoc23)cc1OC returned TAAR1 antag -36 and TAAR1 ag -2.
Screening CCn1nc(C(C)C)cc1C(=O)N1CCCC(CO)(Cc2ccc(F)cc2F)C1 (centres undefined) returned OX1R antag-1 3, GPR7 antagonist 28*, CHO parental Ca -21, TAAR1 antag -8, TAAR1 ag 5, OX1R antag-2 44*, GPR7 antag cf 10 and MCHR1 antagonist 27*.
CCOc1ccccc1NC(=O)C(NCC1(N2CCCCC2)CCCCC1)c1ccccc1 (centres undefined) was read as OX1R antag-1 -34, GPR7 antagonist 28*, CHO parental Ca -26, TAAR1 antag -10, TAAR1 ag 12, OX1R antag-2 4, GPR7 antag cf 25* and MCHR1 antagonist 14.
CC1CCC2(CC1)NC(=O)N(CC(=O)NC1CCCCC1C)C2=O (centres undefined) was read as OX1R antag-1 1, CHO parental Ca 1, TAAR1 antag 0, TAAR1 ag -1 and OX1R antag-2 10.
Screening CCNC(=O)C1(C)CCN(C(=O)c2ccc(-c3ccccc3)cc2)C1 (centres undefined) returned TAAR1 antag -7 and TAAR1 ag 3.
`COc1ccc2c(c1)[n+](=O)c(C(C)=O)c(C)n2[O-]` gave OX1R antag-1 4, GPR7 antagonist -7, CHO parental Ca 21, TAAR1 antag -6, TAAR1 ag 0 and OX1R antag-2 39.
Screening CC(=O)Nc1ccc(S(=O)(=O)N(C)Cc2ccccc2)cc1 returned OX1R antag-1 -1, GPR7 antagonist 6, CHO parental Ca 0, TAAR1 antag -6, TAAR1 ag 6 and OX1R antag-2 20.
For CSc1cccc(NC(=O)Nc2nc3c(C)cccc3s2)c1 the results were OX1R antag-1 4, GPR7 antagonist 23, CHO parental Ca 14, TAAR1 antag 38, TAAR1 ag 5, OX1R antag-2 22, GPR7 antag cf 33* and MCHR1 antagonist 76*.
Screening CC1CCCC(NC(=O)CNC(=S)N(Cc2ccccc2)Cc2cccs2)C1C (centres undefined) returned OX1R antag-1 -21, GPR7 antagonist 22*, CHO parental Ca -15, TAAR1 antag 0, TAAR1 ag 0, OX1R antag-2 32, GPR7 antag cf 32* and MCHR1 antagonist 24*.
For CCc1ccc(CNC(=O)Cn2nc(-c3ccccc3)ccc2=O)cc1 the results were OX1R antag-1 -13, GPR7 antagonist 31*, CHO parental Ca -14, TAAR1 antag -4, TAAR1 ag 4, OX1R antag-2 21, GPR7 antag cf 13 and MCHR1 antagonist 0.
Screening CC1CCN(C(=O)c2[nH]cnc2C(=O)N2CCN(c3ccccc3)CC2)CC1 returned OX1R antag-1 -4, CHO parental Ca 3, TAAR1 antag 10, TAAR1 ag 7 and OX1R antag-2 7.
`CS(=O)(=O)N1CCc2cc(-c3csc(NC(=O)C(c4ccccc4)c4ccccc4)n3)ccc21` gave OX1R antag-1 -4, GPR7 antagonist 0, CHO parental Ca 4, TAAR1 antag 12, TAAR1 ag 6 and OX1R antag-2 1.
For COc1cc(F)ccc1Oc1cccc2c1S(=O)(=O)N([C@H](C)c1ccccc1)C[C@@H](COCc1ccccc1)O2 the results were TAAR1 antag -15 and TAAR1 ag 4.
`O=S(=O)(c1cnc(Cl)c(Cl)c1)N1CCCc2ccccc21` gave OX1R antag-1 -23, GPR7 antagonist 30*, CHO parental Ca -9, TAAR1 antag 10, TAAR1 ag 3, OX1R antag-2 18, GPR7 antag cf 61* and MCHR1 antagonist 52*.

Screening data (PubChem BioAssay)
